ChEMBL document CHEMBL1687899, “Structure-activity relationships in nucleotide oligomerization domain 1 (Nod1) agonistic γ-glutamyldiaminopimelic acid derivatives” (J Med Chem, 2011)
Active and inactive are the calls of the source. The calls are words filed in the database; no cut-off is given here.

Legend:
[1] = target: T1, Nucleotide-binding oligomerization domain-containing protein 1 (Homo sapiens, UniProt Q9Y239); assay: Agonist activity at human NOD-1 expressed in human HEK293 cells assessed as NF-kappaB induction by spectrophotometric analysis; type: functional, cell-based
T1 sequence (Q9Y239 whole entry): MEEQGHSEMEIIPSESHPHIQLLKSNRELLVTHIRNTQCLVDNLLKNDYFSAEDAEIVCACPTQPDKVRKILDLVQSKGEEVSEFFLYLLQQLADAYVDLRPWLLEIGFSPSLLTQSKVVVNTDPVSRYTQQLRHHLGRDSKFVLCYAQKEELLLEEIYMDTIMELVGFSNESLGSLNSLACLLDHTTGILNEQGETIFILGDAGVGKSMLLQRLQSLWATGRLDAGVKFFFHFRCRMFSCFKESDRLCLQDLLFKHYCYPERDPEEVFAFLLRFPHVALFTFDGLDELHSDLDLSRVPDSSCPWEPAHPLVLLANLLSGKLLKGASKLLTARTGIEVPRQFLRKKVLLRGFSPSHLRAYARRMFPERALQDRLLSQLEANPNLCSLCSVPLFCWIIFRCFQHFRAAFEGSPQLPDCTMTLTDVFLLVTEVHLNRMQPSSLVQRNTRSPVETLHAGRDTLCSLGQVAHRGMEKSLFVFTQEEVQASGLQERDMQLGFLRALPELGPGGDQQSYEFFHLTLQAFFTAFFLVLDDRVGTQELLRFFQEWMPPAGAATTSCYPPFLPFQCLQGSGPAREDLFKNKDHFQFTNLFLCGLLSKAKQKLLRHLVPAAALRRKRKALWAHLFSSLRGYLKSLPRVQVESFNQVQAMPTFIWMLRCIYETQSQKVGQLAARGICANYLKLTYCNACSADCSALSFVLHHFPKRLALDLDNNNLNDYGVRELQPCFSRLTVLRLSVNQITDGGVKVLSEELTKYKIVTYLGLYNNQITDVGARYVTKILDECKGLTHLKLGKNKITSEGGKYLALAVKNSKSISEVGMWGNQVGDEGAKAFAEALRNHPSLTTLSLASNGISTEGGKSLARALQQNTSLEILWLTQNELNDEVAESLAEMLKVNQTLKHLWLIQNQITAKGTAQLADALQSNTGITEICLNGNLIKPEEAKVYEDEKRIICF
In short: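 HEK-Blue cells (HEK293 stably transfected with human Nod1 and an NF-κB/AP-1-inducible secreted alkaline phosphatase reporter) were kept in selection medium with zeocin and normocin. Cells at ~10^5 cells/mL were grown to confluency and then given graded compound concentrations. Supernatant sAP was read spectrophotometrically at 620 nm with an alkaline phosphatase-specific chromogen.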

[2] = Upregulation of CD11b expression in human […] by flow cytometry; type: functional, cell-based
In short: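 Fresh anticoagulated human whole blood was incubated with graded compound dilutions for 1 h at 37°C, with saline negative controls. Samples were chilled 15 min, then stained with anti-CD11b/Mac-1 on ice for 30 min so only surface CD11b was labelled. Erythrocytes were lysed and leukocytes fixed, then washed. Flow cytometry in single-color PE mode acquired 20,000 gated events.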

[3] = Upregulation of p38 MAPK expression in human […] by flow cytometry; type: functional, cell-based
In short: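 Fresh heparinized human whole blood was incubated with graded compound concentrations diluted in saline for 15 min at 37°C. Erythrocytes were lysed and leukocytes fixed in one step, then permeabilized in ice-cold methanol for 30 min. Cells were stained 60 min with PE anti-phospho-p38MAPK (pT180/pY182) or a PE IgG1 κ isotype control. Flow cytometry acquired 20,000 gated events.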

PBMC [4] = assay: Upregulation of interleukin 19 in human PBMC at 20 ug/ml after 2 hrs; type: functional
In short: (§1)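 PBMCs were isolated from fresh heparin-anticoagulated human blood and stimulated with compound at 20 μg/mL for 2 h. Total RNA was extracted from treated and negative-control PBMC samples for transcriptomal profiling.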

PBMC [5] = assay: Upregulation of interleukin 6 in human PBMC at 20 ug/ml after 2 hrs; type: functional; in short: as §1
PBMC [6] = assay: Upregulation of interleukin 1alpha in human PBMC at 20 ug/ml after 2 hrs; type: functional; in short: as §1
PBMC [7] = assay: Upregulation of interleukin 1F9 in human PBMC at 20 ug/ml after 2 hrs; type: functional; in short: as §1
PBMC [8] = assay: Upregulation of interleukin 17A in human PBMC at 20 ug/ml after 2 hrs; type: functional; in short: as §1
PBMC [9] = assay: Upregulation of interleukin 1RN in human PBMC at 20 ug/ml after 2 hrs; type: functional; in short: as §1
PBMC [10] = assay: Upregulation of interleukin 12B in human PBMC at 20 ug/ml after 2 hrs; type: functional; in short: as §1
PBMC [11] = assay: Upregulation of interleukin 3 in human PBMC at 20 ug/ml after 2 hrs; type: functional; in short: as §1
PBMC [12] = assay: Upregulation of interleukin 1B in human PBMC at 20 ug/ml after 2 hrs; type: functional; in short: as §1
PBMC [13] = assay: Upregulation of interleukin 20 in human PBMC at 20 ug/ml after 2 hrs; type: functional; in short: as §1
PBMC [14] = assay: Upregulation of interleukin 22 in human PBMC at 20 ug/ml after 2 hrs; type: functional; in short: as §1
PBMC [15] = assay: Upregulation of interleukin 10 in human PBMC at 20 ug/ml after 2 hrs; type: functional; in short: as §1
PBMC [16] = assay: Upregulation of interleukin 2RA in human PBMC at 20 ug/ml after 2 hrs; type: functional; in short: as §1
PBMC [17] = assay: Upregulation of interleukin 24 in human PBMC at 20 ug/ml after 2 hrs; type: functional; in short: as §1
PBMC [18] = assay: Upregulation of interleukin 17RD in human PBMC at 20 ug/ml after 2 hrs; type: functional; in short: as §1
PBMC [19] = assay: Upregulation of interleukin 1F5 in human PBMC at 20 ug/ml after 2 hrs; type: functional; in short: as §1
PBMC [20] = assay: Upregulation of interleukin 8 in human PBMC at 20 ug/ml after 2 hrs; type: functional; in short: as §1
PBMC [21] = assay: Upregulation of interleukin 1F10 in human PBMC at 20 ug/ml after 2 hrs; type: functional; in short: as §1
PBMC [22] = assay: Upregulation of interleukin 18 in human PBMC at 20 ug/ml after 2 hrs; type: functional; in short: as §1
PBMC [23] = assay: Downregulation of interleukin 31RA in human PBMC at 20 ug/ml after 2 hrs; type: functional; in short: as §1
PBMC [24] = assay: Downregulation of interleukin 22RA1 in human PBMC at 20 ug/ml after 2 hrs; type: functional; in short: as §1
PBMC [25] = assay: Downregulation of interleukin 8RB in human PBMC at 20 ug/ml after 2 hrs; type: functional; in short: as §1
PBMC [26] = assay: Downregulation of interleukin 1RAPL1 in human PBMC at 20 ug/ml after 2 hrs; type: functional; in short: as §1
PBMC [27] = assay: Downregulation of interleukin 1RAP in human PBMC at 20 ug/ml after 2 hrs; type: functional; in short: as §1
[28] = target: Triggering receptor expressed on myeloid cells 1 (Homo sapiens) (UniProt Q9NP99); assay: Induction of TREM-1-mediated activation of IL-6 signaling pathway in human PBMC at 20 ug/ml; in short: as §1
Sequence of Triggering receptor expressed on myeloid cells 1 (Homo sapiens) (Q9NP99 whole entry, looked up): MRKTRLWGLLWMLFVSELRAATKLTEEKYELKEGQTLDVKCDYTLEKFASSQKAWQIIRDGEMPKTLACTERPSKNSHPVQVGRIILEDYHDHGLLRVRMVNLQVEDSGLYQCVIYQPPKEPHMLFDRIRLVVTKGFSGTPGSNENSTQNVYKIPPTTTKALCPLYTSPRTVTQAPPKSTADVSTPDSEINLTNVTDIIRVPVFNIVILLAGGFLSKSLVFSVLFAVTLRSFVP

[29] = target: Triggering receptor expressed on myeloid cells 1 (Homo sapiens) (UniProt Q9NP99); assay: Induction of TREM-1-mediated T-helper cell differentiation in human PBMC at 20 ug/ml; type: cell-based; in short: as §1
[30] = target: Triggering receptor expressed on myeloid cells 1 (Homo sapiens) (UniProt Q9NP99); assay: Induction of TREM-1-mediated dendritic cell maturation in human PBMC at 20 ug/ml; in short: as §1
[31] = target: Triggering receptor expressed on myeloid cells 1 (Homo sapiens) (UniProt Q9NP99); assay: Induction of TREM-1-mediated LXR/RXR activation in human PBMC at 20 ug/ml; in short: as §1
[32] = target: Triggering receptor expressed on myeloid cells 1 (Homo sapiens) (UniProt Q9NP99); assay: Induction of TREM-1-mediated activation of NF-kappaB signalling pathway in human PBMC at 20 ug/ml; in short: as §1
[33] = target: Triggering receptor expressed on myeloid cells 1 (Homo sapiens) (UniProt Q9NP99); assay: Induction of TREM-1-mediated activation of IL-10 signalling pathway in human PBMC at 20 ug/ml; in short: as §1
[34] = target: Triggering receptor expressed on myeloid cells 1 (Homo sapiens) (UniProt Q9NP99); assay: Induction of TREM-1-mediated activation of IRF by cytosolic pattern recognition receptors in human PBMC at 20 ug/ml; in short: as §1
[35] = target: Triggering receptor expressed on myeloid cells 1 (Homo sapiens) (UniProt Q9NP99); assay: Induction of TREM-1-mediated activation of IL-9 signalling pathway in human PBMC at 20 ug/ml; in short: as §1
[36] = target: Triggering receptor expressed on myeloid cells 1 (Homo sapiens) (UniProt Q9NP99); assay: Induction of TREM-1-mediated activation of TNFR2 signalling pathway in human PBMC at 20 ug/ml; in short: as §1
[37] = target: Triggering receptor expressed on myeloid cells 1 (Homo sapiens) (UniProt Q9NP99); assay: Induction of TREM-1-mediated activation of PPAR signalling pathway in human PBMC at 20 ug/ml; in short: as §1
[38] = target: Triggering receptor expressed on myeloid cells 1 (Homo sapiens) (UniProt Q9NP99); assay: Induction of TREM-1-mediated activation of p38 MAPK signalling pathway in human PBMC at 20 ug/ml; in short: as §1
[39] = target: Triggering receptor expressed on myeloid cells 1 (Homo sapiens) (UniProt Q9NP99); assay: Induction of TREM-1-mediated activation of IL12 signalling and production in human PBMC at 20 ug/ml; in short: as §1
[40] = target: Triggering receptor expressed on myeloid cells 1 (Homo sapiens) (UniProt Q9NP99); assay: Induction of TREM-1-mediated activation of communication between innate and adaptive immune cells in human PBMC at 20 ug/ml; type: cell-based; in short: as §1

## CCCCCCCCCCCC(=O)N[C@H](CCC(=O)NC(CCCC(N)C(=O)O)C(=O)O)C(=O)O (some centres undefined)
[1]
  EC50: 0.027 nM
[2]
  Activity: Dose-dependent effect
[3]
  Activity: Dose-dependent effect

## CCCCCCCCCCCOC(=O)[C@@H](CCC(=O)NC(CCCC(N)C(=O)O)C(=O)O)NC(=O)CCCCCCCCCCC (some centres undefined)
[1]
  EC50: 0.134 nM

## CCCCCCCCCCCCN[C@H](CCC(=O)NC(CCCC(N)C(=O)O)C(=O)O)C(=O)O (some centres undefined)
[1]
  EC50: 0.023 nM

## CCCCCCCCCCCC(=O)N[C@H](CCC(=O)NC(CCCC(NC(=N)N)C(=O)O)C(=O)O)C(=O)O (some centres undefined)
[1]
  EC50: 0.622 nM

## CCCCCCCCCCCOC(=O)[C@@H](CCC(=O)NC(CCCC(N)C(=O)O)C(=O)O)NC(=N)N (some centres undefined)
[1]
  EC50: 0.238 nM

## CCCCCCCCCCCC(=O)N[C@H](CCC(=O)N[C@H](CCCCN)C(=O)O)C(=O)O
[1]
  EC50: > 100 nM

## CCCCCCCCCCCC(=O)N[C@H](CCC(=O)NC(CCCCC(=O)O)C(=O)O)C(=O)O (some centres undefined)
[1]
  EC50: > 100 nM

## CCCCCCCCCCCCN(CCCCCCCCCCCC)[C@H](CCC(=O)NC(CCCC(N)C(=O)O)C(=O)O)C(=O)O (some centres undefined)
[1]
  EC50: 0.0015 nM
[2]
  Activity: Dose-dependent effect
[3]
  Activity: Dose-dependent effect
PBMC [4]
  fold change (FC): 30.39
PBMC [5]
  fold change (FC): 29.54
PBMC [6]
  fold change (FC): 14.34
PBMC [7]
  fold change (FC): 11.1
PBMC [8]
  fold change (FC): 10.56
PBMC [9]
  fold change (FC): 4.94
PBMC [10]
  fold change (FC): 6.13
PBMC [11]
  fold change (FC): 5.99
PBMC [12]
  fold change (FC): 4.14
PBMC [13]
  fold change (FC): 4
PBMC [14]
  fold change (FC): 3.87
PBMC [15]
  fold change (FC): 3.62
PBMC [16]
  fold change (FC): 3.57
PBMC [17]
  fold change (FC): 3.41
PBMC [18]
  fold change (FC): 3.17
PBMC [19]
  fold change (FC): 3.15
PBMC [20]
  fold change (FC): 2.29
PBMC [21]
  fold change (FC): 2.05
PBMC [22]
  fold change (FC): 2.03
PBMC [23]
  fold change (FC): 4.05
PBMC [24]
  fold change (FC): 3.69
PBMC [25]
  fold change (FC): 2.75
PBMC [26]
  fold change (FC): 2.06
PBMC [27]
  fold change (FC): 2.02
[28]
  Activity: Active
[29]
  Activity: Active
[30]
  Activity: Active
[31]
  Activity: Active
[32]
  Activity: Active
[33]
  Activity: Active
[34]
  Activity: Active
[35]
  Activity: Active
[36]
  Activity: Active
[37]
  Activity: Active
[38]
  Activity: Active
[39]
  Activity: Active
[40]
  Activity: Active

## CCCCCCCCN(CCCCCCCC)[C@H](CCC(=O)NC(CCCC(N)C(=O)O)C(=O)O)C(=O)O (some centres undefined)
[1]
  EC50: 0.2 nM

## CCCCCCCCCCCC(=O)NC(CCCC(NC(=O)CC[C@@H](NC(=O)CCCCCCCCCCC)C(=O)O)C(=O)O)C(=O)O (some centres undefined)
[1]
  EC50: 0.58 nM

## CCCCCCCCCCCC(=O)N[C@H](CCC(=O)NC(CCCC(N)C(=O)O)C(=O)O)C(=O)OCC (some centres undefined)
[1]
  EC50: 0.069 nM

## CCCCCCCCCCCC(=O)N[C@H](CCC(=O)N[C@@H](CCCCN)C(=O)O)C(=O)O
[1]
  EC50: 0.57 nM

## CCCCCCCCCCCSC(=O)[C@H](N)CCC(=O)NC(CCCC(N)C(=O)OCC)C(=O)OCC (some centres undefined)
[1]
  EC50: 0.181 nM
